# In ChEMBL document CHEMBL1649165, “Activity profile in vitro of micafungin against Spanish clinical isolates of common and emerging species of yeasts and molds” (2009):
# Tests used:
# Type in all cases: functional
# Pichia norvegensis = test: Antimicrobial activity against Candida norvegensis by broth microdilution method
# Outline: (§1)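 Clinical isolates from human patients, tested by broth microdilution using the AFST-EUCAST reference procedure for fermentative yeasts. The MIC was read per that reference method.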
# Mucor = test: Antimicrobial activity against Mucor spp.by broth microdilution method
# Outline: (§2)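 Filamentous fungus clinical isolates tested by the AFST-EUCAST reference broth microdilution method for moulds. For echinocandins, the endpoint was the minimum effective concentration: the lowest drug concentration giving aberrant hyphal growth, read with an inverted microscope.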
# [Candida] inconspicua = Antimicrobial activity against Candida inconspicua by broth microdilution method; settings: Pichia inconspicua; outline: as §1
# Coprinellus domesticus = test: Antimicrobial activity against Hormographiella verticillata by broth microdilution method; outline: as §2
# Diutina rugosa = test: Antimicrobial activity against Candida rugosa by broth microdilution method; outline: as §1
# Nakaseomyces glabratus = test: Antimicrobial activity against Candida glabrata by broth microdilution method; outline: as §1
# Trichosporon = test: Antimicrobial activity against Trichosporon spp. by broth microdilution method
# Outline: (§3)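 Nonfermentative yeast clinical isolates (Rhodotorula, Trichosporon) tested by broth microdilution. The EUCAST yeast recommendations were followed strictly, with one minor modification to improve growth. MIC was read as the endpoint.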
# Yarrowia lipolytica = test: Antimicrobial activity against Yarrowia lipolytica by broth microdilution method
# Fennellia nivea = test: Antimicrobial activity against Aspergillus niveus by broth microdilution method
# Outline: (§4)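 Clinical mould isolates, tested by broth microdilution using the AFST-EUCAST reference method for filamentous fungi. For echinocandins, the endpoint was the minimum effective concentration: the lowest drug concentration giving aberrant hyphal growth, read with an inverted microscope.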
# Candida albicans = test: Antimicrobial activity against Candida albicans by broth microdilution method; outline: as §1
# Fusarium verticillioides = test: Antimicrobial activity against Fusarium verticillioides by broth microdilution method; outline: as §2
# Papiliotrema laurentii = test: Antimicrobial activity against Cryptococcus laurentii by broth microdilution method
# Outline: (§5)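 Clinical isolates of nonfermentative yeasts, tested by broth microdilution following EUCAST recommendations. The only change from that method was a minor modification to improve growth.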
# Fusarium reticulatum = test: Antimicrobial activity against Fusarium reticulatum by broth microdilution method; outline: as §2
# Aspergillus niger = test: Antimicrobial activity against Aspergillus niger by broth microdilution method; outline: as §4
# [Candida] zeylanoides = Antimicrobial activity against Candida zeylanoides by broth microdilution method; settings: Dujonia zeylanoides; outline: as §1
# Wickerhamomyces anomalus = test: Antimicrobial activity against Candida pelliculosa by broth microdilution method; settings: Hansenula anomala; outline: as §1
# Aspergillus = test: Antimicrobial activity against Aspergillus spp. by broth microdilution method; outline: as §4
# Magnusiomyces capitatus = test: Antimicrobial activity against Dipodascus capitatus by broth microdilution method
# Kluyveromyces marxianus = test: Antimicrobial activity against Candida kefyr by broth microdilution method; outline: as §1
# Trichoderma = test: Antimicrobial activity against Trichoderma spp. by broth microdilution method; outline: as §2
# Saccharomyces cerevisiae = test: Antimicrobial activity against Saccharomyces cerevisiae by broth microdilution method
# Trichosporon domesticum = test: Antimicrobial activity against Trichosporon mycotoxinivorans by broth microdilution method; settings: Apiotrichum domesticum
# Outline: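 Spanish human clinical isolates were tested as nonfermentative yeasts by broth microdilution. The method strictly followed the EUCAST recommendations, with a minor modification to improve growth, and the read-out was the MIC.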
# Scytalidium hyalinum = test: Antimicrobial activity against Scytalidium hyalinum by broth microdilution method; settings: Neoscytalidium hyalinum; outline: as §2
# Lecythophora hoffmannii = test: Antimicrobial activity against Lecythophora hoffmannii by broth microdilution method; settings: Coniochaeta hoffmannii; outline: as §2
# Candida tropicalis = test: Antimicrobial activity against Candida tropicalis by broth microdilution method; outline: as §1
# Aspergillus flavus = test: Antimicrobial activity against Aspergillus flavus by broth microdilution method; outline: as §4
# Aspergillus fumigatus = test: Antimicrobial activity against Aspergillus fumigatus by broth microdilution method; outline: as §4
# Naganishia albida = test: Antimicrobial activity against Cryptococcus albidus by broth microdilution method; outline: as §5
# Acremonium sp. = test: Antimicrobial activity against Acremonium sp.by broth microdilution method; outline: as §4
# [Candida] intermedia = Antimicrobial activity against Candida intermedia by broth microdilution method; settings: Sungouiella intermedia; outline: as §1
# Torulaspora delbrueckii = test: Antimicrobial activity against Candida coliculosa by broth microdilution method; outline: as §1
# Aspergillus sclerotiorum = test: Antimicrobial activity against Aspergillus sclerotiorum by broth microdilution method; outline: as §4
# Scedosporium apiospermum = test: Antimicrobial activity against Scedosporium apiospermum by broth microdilution method; outline: as §2
# Aspergillus ochraceus = test: Antimicrobial activity against Aspergillus ochraceus by broth microdilution method; outline: as §4
# Fusarium proliferatum = test: Antimicrobial activity against Fusarium proliferatum by broth microdilution method; outline: as §4
# Trichosporon asahii = test: Antimicrobial activity against Trichosporon asahii by broth microdilution method; outline: as §3
# Penicillium = test: Antimicrobial activity against Penicillium spp. by broth microdilution method; outline: as §2
# Alternaria alternata = test: Antimicrobial activity against Alternaria alternata by broth microdilution method; outline: as §4
# Paecilomyces variotii = test: Antimicrobial activity against Paecilomyces variotii by broth microdilution method; outline: as §2
# Paecilomyces lilacinus = test: Antimicrobial activity against Paecilomyces lilacinus by broth microdilution method; settings: Purpureocillium lilacinum; outline: as §2
# Aspergillus terreus = test: Antimicrobial activity against Aspergillus terreus by broth microdilution method; outline: as §4
# Trichosporon dermatis = test: Antimicrobial activity against Trichosporon dermatis by broth microdilution method; settings: Cutaneotrichosporon dermatis; outline: as §3
# Aspergillus sydowii = test: Antimicrobial activity against Aspergillus sydowii by broth microdilution method; outline: as §4
# Trichosporon jirovecii = test: Antimicrobial activity against Trichosporon jirovecii by broth microdilution method; settings: Cutaneotrichosporon jirovecii; outline: as §3
smiles,measurement,setting,value
CC[C@H](C)C[C@H](C)CCCCCCCCC(=O)N[C@H]1C[C@@H](O)[C@@H](NCCN)NC(=O)[C@@H]2[C@@H](O)CCN2C(=O)[C@H]([C@H](O)CCN)NC(=O)[C@H]([C@H](O)[C@@H](O)c2ccc(O)cc2)NC(=O)[C@@H]2C[C@@H](O)CN2C(=O)[C@H]([C@@H](C)O)NC1=O [CASPOFUNGIN],MIC50,Pichia norvegensis,0.06 µg/mL
same,MIC90,Pichia norvegensis,0.5 µg/mL
same,MIC50,Mucor,> 16 µg/mL
same,MIC90,Mucor,> 16 µg/mL
same,MIC50,[Candida] inconspicua,0.06 µg/mL
same,MIC90,[Candida] inconspicua,0.5 µg/mL
same,MIC50,Coprinellus domesticus,> 16 µg/mL
same,MIC90,Coprinellus domesticus,> 16 µg/mL
same,MIC50,Diutina rugosa,0.06 µg/mL
same,MIC90,Diutina rugosa,0.5 µg/mL
same,MIC50,Nakaseomyces glabratus,0.12 µg/mL
same,MIC90,Nakaseomyces glabratus,0.25 µg/mL
same,MIC50,Trichosporon,> 16 µg/mL
same,MIC90,Trichosporon,> 16 µg/mL
same,MIC50,Yarrowia lipolytica,0.5 µg/mL
same,MIC90,Yarrowia lipolytica,1 µg/mL
same,MIC50,Fennellia nivea,0.12 µg/mL
same,MIC90,Fennellia nivea,0.5 µg/mL
same,MIC50,Candida albicans,0.06 µg/mL
same,MIC90,Candida albicans,0.12 µg/mL
same,MIC50,Fusarium verticillioides,> 16 µg/mL
same,MIC90,Fusarium verticillioides,> 16 µg/mL
same,MIC50,Papiliotrema laurentii,> 16 µg/mL
same,MIC90,Papiliotrema laurentii,> 16 µg/mL
same,MIC50,Fusarium reticulatum,> 16 µg/mL
same,MIC90,Fusarium reticulatum,> 16 µg/mL
same,MIC50,Aspergillus niger,0.25 µg/mL
same,MIC90,Aspergillus niger,0.5 µg/mL
same,MIC50,[Candida] zeylanoides,0.06 µg/mL
same,MIC90,[Candida] zeylanoides,0.5 µg/mL
same,MIC50,Wickerhamomyces anomalus,0.06 µg/mL
same,MIC90,Wickerhamomyces anomalus,0.5 µg/mL
same,MIC50,Aspergillus,0.12 µg/mL
same,MIC90,Aspergillus,0.5 µg/mL
same,MIC50,Magnusiomyces capitatus,> 16 µg/mL
same,MIC90,Magnusiomyces capitatus,> 16 µg/mL
same,MIC50,Kluyveromyces marxianus,0.06 µg/mL
same,MIC90,Kluyveromyces marxianus,0.12 µg/mL
same,MIC50,Trichoderma,> 16 µg/mL
same,MIC90,Trichoderma,> 16 µg/mL
same,MIC50,Saccharomyces cerevisiae,0.5 µg/mL
same,MIC90,Saccharomyces cerevisiae,1 µg/mL
same,MIC50,Trichosporon domesticum,> 16 µg/mL
same,MIC90,Trichosporon domesticum,> 16 µg/mL
same,MIC50,Scytalidium hyalinum,0.25 µg/mL
same,MIC90,Scytalidium hyalinum,1 µg/mL
same,MIC50,Lecythophora hoffmannii,0.25 µg/mL
same,MIC90,Lecythophora hoffmannii,1 µg/mL
same,MIC50,Candida tropicalis,0.12 µg/mL
same,MIC90,Candida tropicalis,0.25 µg/mL
same,MIC50,Aspergillus flavus,> 16 µg/mL
same,MIC90,Aspergillus flavus,> 16 µg/mL
same,MIC50,Aspergillus fumigatus,0.25 µg/mL
same,MIC90,Aspergillus fumigatus,0.5 µg/mL
same,MIC50,Naganishia albida,> 16 µg/mL
same,MIC90,Naganishia albida,> 16 µg/mL
same,MIC50,Acremonium sp.,0.5 µg/mL
same,MIC90,Acremonium sp.,1 µg/mL
same,MIC50,[Candida] intermedia,0.06 µg/mL
same,MIC90,[Candida] intermedia,0.5 µg/mL
same,MIC50,Torulaspora delbrueckii,0.06 µg/mL
same,MIC90,Torulaspora delbrueckii,0.5 µg/mL
same,MIC50,Aspergillus sclerotiorum,0.12 µg/mL
same,MIC90,Aspergillus sclerotiorum,0.5 µg/mL
same,MIC50,Scedosporium apiospermum,2 µg/mL
same,MIC90,Scedosporium apiospermum,> 16 µg/mL
same,MIC50,Aspergillus ochraceus,0.12 µg/mL
same,MIC90,Aspergillus ochraceus,0.5 µg/mL
same,MIC50,Fusarium proliferatum,> 16 µg/mL
same,MIC90,Fusarium proliferatum,> 16 µg/mL
same,MIC50,Trichosporon asahii,> 16 µg/mL
same,MIC90,Trichosporon asahii,> 16 µg/mL
same,MIC50,Penicillium,0.25 µg/mL
same,MIC90,Penicillium,8 µg/mL
same,MIC50,Alternaria alternata,4 µg/mL
same,MIC90,Alternaria alternata,> 16 µg/mL
same,MIC50,Paecilomyces variotii,0.5 µg/mL
same,MIC90,Paecilomyces variotii,4 µg/mL
same,MIC50,Paecilomyces lilacinus,> 16 µg/mL
same,MIC90,Paecilomyces lilacinus,> 16 µg/mL
same,MIC50,Aspergillus terreus,1 µg/mL
same,MIC90,Aspergillus terreus,2 µg/mL
same,MIC50,Trichosporon dermatis,> 16 µg/mL
same,MIC90,Trichosporon dermatis,> 16 µg/mL
same,MIC50,Aspergillus sydowii,0.25 µg/mL
same,MIC90,Aspergillus sydowii,1 µg/mL
same,MIC50,Trichosporon jirovecii,> 16 µg/mL
same,MIC90,Trichosporon jirovecii,> 16 µg/mL
